Data from article PMC2992178 (Diabetes Care, 2010).
Read-outs that look alike come from different tables or passages of the source.

Tests used:
[1] = Plasma lispro pharmacokinetics after subcutaneous injection, healthy subjects; assay type: in vivo, human; conditions: healthy subjects (n=6), 10 units s.c., mean ± SD
Summary of the method: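 Venous blood was drawn every 10 min for 3 h, then every 20 min, after a 10-unit subcutaneous abdominal lispro dose under a euglycemic clamp. Type 2 diabetic subjects had first received an overnight IV insulin infusion. Samples went into citrate tubes with protease inhibitors, were spun at 4°C, snap-frozen and stored at −80°C. Lispro was measured by specific radioimmunoassay in duplicate. Noncompartmental analysis gave Cmax, AUC0-∞, Cl and dose ratios; non-normal data were log-transformed.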

[2] = assay type: in vivo, human; conditions: for AUC0-∞/D, AUC0-∞ to dose ratio / Cmax/D, Cmax to dose ratio / Cl, clearance / Mean resistance time / Vz, volume of distribution / Cmax, maximum plasma concentration / Tmax, time to maximal concentration / t½, half-life: obese type 2 diabetes (n=7), mean ± SD; for Cl, clearance / Mean resistance time / Vz, volume of distribution / t½, half-life: noncompartmental; for Cmax, maximum plasma concentration / Tmax, time to maximal concentration: plasma RIA; for t½, half-life: plasma
[3] = system: healthy subjects; assay: Euglycemic clamp; assay type: in vivo, human; conditions: 10 units s.c.
Summary of the method: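 Healthy volunteers fasted overnight from 8:00 p.m., then received a single 10-unit lispro dose by pen with an 8-mm needle. It went into abdominal subcutaneous fat 8 cm above the umbilicus and 10 cm from the midline. Plasma glucose was read every 5 min and clamped at 5–6 mmol/l with IV 20% dextrose for 8 h. GIRmax, tGIRmax and GItot came from GIR–time data; GIR was also plotted against plasma lispro concentration.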

[4] = system: obese subjects with type 2 diabetes; assay: Euglycemic clamp; assay type: in vivo, human; conditions: obese type 2 diabetes

## lispro
[1]
  AUC0-∞/D, AUC0-∞ to dose ratio: 1.190 ± 0.302 min/L
  Cmax/D, Cmax to dose ratio: 0.0091 ± 0.0007 L
[1]; noncompartmental
  Cl, clearance: 0.88 ± 0.21 L/min
  Mean resistance time: 119 ± 21 min
  Vz, volume of distribution: 67 ± 16 L
[1]; plasma RIA
  Cmax, maximum plasma concentration: 0.523 ± 0.042 nM
  Tmax, time to maximal concentration: 0.805 ± 0.0683 h
[1]; plasma RIA, noncompartmental
  AUC0-∞, area under the lispro plasma concentration curve: 68,462 ± 17,346 pmol/min/l
[1]; plasma, noncompartmental
  t½, half-life: 1.12 ± 0.25 h
[2]; 10 units s.c., P < 0.001
  Cmax/D lower in subjects with type 2 diabetes than in healthy subjects: 41%
[2]; 10 units s.c.
  AUC0-∞/D, AUC0-∞ to dose ratio: 1.056 ± 0.264 min/L
  Cmax/D, Cmax to dose ratio: 0.0054 ± 0.0005 L
  Cl, clearance: 0.99 ± 0.22 L/min
  Mean resistance time: 180 ± 65 min
  Vz, volume of distribution: 118 ± 34 L
  Cmax, maximum plasma concentration: 310 ± 28 pmol/L
  Tmax, time to maximal concentration: 0.928 ± 0.233 h
  t½, half-life: 1.67 ± 0.567 h
[2]; 30 units s.c.
  AUC0-∞/D, AUC0-∞ to dose ratio: 1.140 ± 0.188 min/L
  Cmax/D, Cmax to dose ratio: 0.0047 ± 0.0012 L
  Cl, clearance: 0.90 ± 0.14 L/min
  Mean resistance time: 196 ± 30 min
  Vz, volume of distribution: 104 ± 53 L
  Cmax, maximum plasma concentration: 808 ± 218 ^‖ pmol/l
  Tmax, time to maximal concentration: 1.48 ± 0.365 h
  t½, half-life: 1.62 ± 0.633 h
[2]; 50 units s.c.
  AUC0-∞/D, AUC0-∞ to dose ratio: 1.296 ± 0.208 min/L
  Cmax/D, Cmax to dose ratio: 0.0046 ± 0.0012 L
  Cl, clearance: 0.79 ± 0.13 L/min
  Mean resistance time: 236 ± 49 min
  Vz, volume of distribution: 107 ± 46 L
  Cmax, maximum plasma concentration: 1,313 ± 346 ^‖ ^# pmol/l
  t½, half-life: 2.27 ± 1.2 h
[2]; obese type 2 diabetes, 50 units versus 10 units, P < 0.001
  delay of Tmax: 1.23 h
[3]
  average difference between Tmax and tGIRmax: 0.317 h
[3]; at insulin concentrations nearing 40 pmol/l
  initial GIR response: 2.22 mg/kg/min
[4]; 10 units s.c., P < 0.0001
  GIRmax as % of the value measured in healthy subjects: 7%
  GItot as % of the value measured in healthy subjects: 4%
  prolongation of tGIRmax versus healthy subjects: 1 h
[4]; 10 units s.c., P < 0.0007 versus healthy
  average difference between Tmax and tGIRmax: 1.23 h
[4]; 30 units s.c.
  average difference between Tmax and tGIRmax: 1.43 h
[4]; 50 units s.c.
  average difference between Tmax and tGIRmax: 1.92 h
